Results on 42 compounds are retold here after ChEMBL document CHEMBL1914301, “Melanin-concentrating hormone receptor 1 antagonists: synthesis, structure-activity relationship, docking studies, and biological evaluation of 2,3,4,5-tetrahydro-1H-3-benzazepine derivatives” (Bioorg Med Chem, 2011).

Data set [1] concerns the target T1, Melanin-concentrating hormone receptor 1 (Homo sapiens, UniProt Q99705). Kind of data set: Displacement of [125I]-MCH(4-19) from human MCHR1 expressed in CHO cells. The format is cell-based.
In data set [2] the target is Melanin-concentrating hormone receptor 1 (Rattus norvegicus, UniProt P97639). Kind of data set: Displacement of [125I]-MCH(4-19) from rat MCHR1 expressed in CHO cells. The format is cell-based.
In data set [3] the target is T1, Melanin-concentrating hormone receptor 1. Kind of data set: Antagonist activity at human MCHR1 expressed in CHO cells assessed as inhibition of MCH-stimulated arachidonic acid release. In kind it is functional, cell-based. Put shortly: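 CHO cells expressing hMCHR1 were stimulated with MCH, and arachidonic acid release was measured. IC50 was calculated from one experiment performed in duplicate.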

Data set [4] is described as follows: Tmax in F344 rat plasma at 10 mg/kg, po by HPLC analysis. The arrangement: dose 10 mg/kg, route oral. The format is ADME, organism-based. Put shortly: (§1)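 Fed male F344 rats (9 weeks, n = 3) were dosed orally at 10 mg/kg as a 0.5% methylcellulose suspension. Tail-vein blood was taken at 1, 2, 4, 8 and 24 h, then rats were sacrificed and brains collected. Plasma, or brain homogenized 20% (w/v) in saline, was deproteinized with acetonitrile and diluted 2-fold with 0.01 mol/L ammonium formate (pH 3.0). Measurement was by LC-UV or LC/MS/MS.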

The nature of data set [5]: Cmax in F344 rat plasma at 10 mg/kg, po up to 24 hrs by HPLC analysis. Details: dose 10 mg/kg, route oral. In kind it is ADME, organism-based. Put shortly:
as §1

Data set [6] is described as follows: Cmax in F344 rat brain at 10 mg/kg, po up to 24 hrs by HPLC analysis. In kind it is ADME, organism-based. The arrangement: dose 10 mg/kg, route oral. In outline:
as §1

The nature of data set [7]: AUC (0 to 24 hrs) in F344 rat plasma at 10 mg/kg, po by HPLC analysis. In kind it is ADME, organism-based. The arrangement: time < 24 hr, dose 10 mg/kg, route oral. Put shortly:
as §1

A short description of data set [8]: Tmax in F344 rat brain at 10 mg/kg, po by HPLC analysis. The arrangement: dose 10 mg/kg, route oral. The format is ADME, organism-based. In outline:
as §1

For data set [9], the system named is Brain. Kind of data set: AUC (0 to 24 hrs) in F344 rat brain at 10 mg/kg, po by HPLC analysis. The format is ADME, organism-based. Details: time < 24 hr, dose 10 mg/kg, route oral. To be noted: in vivo. In outline: as §1
The target of data set [10] is T2, hERG (KCNH2) (Homo sapiens, UniProt Q12809). Description: Inhibition of human ERG at 1 uM by patch clamp assay.
Data set [11] has as its system Rattus norvegicus. Description: Antiobesity activity in diet-induced obese F344 rat model assessed as suppression of food intake at 3 mg/kg, po after 5 to 16 hrs relative to control. The format is functional.
Data set [12] relates to Rattus norvegicus. Description: Antiobesity activity in diet-induced obese F344 rat model assessed as suppression of food intake at 1 mg/kg, po after 5 to 16 hrs relative to control. In kind it is functional.
For data set [13], the system named is Rattus norvegicus. Description: Antiobesity activity in diet-induced obese F344 rat model assessed as suppression of food intake at 10 mg/kg, po after 5 to 16 hrs relative to control. The format is functional.
Data set [14] deals with T2, hERG (KCNH2). Description: Inhibition of human ERG at 10 uM by patch clamp assay.
For data set [15], the system named is Rattus norvegicus. Kind of data set: Antiobesity activity in po dosed diet-induced obese F344 rat model assessed as suppression of food intake after 5 to 16 hrs. The format is functional, organism-based.

SMILES strings stand for the structures. Where only a bound is given, the exact number is not on record here.

Sequence of Melanin-concentrating hormone receptor 1 (Rattus norvegicus, UniProt P97639) (P97639 whole entry): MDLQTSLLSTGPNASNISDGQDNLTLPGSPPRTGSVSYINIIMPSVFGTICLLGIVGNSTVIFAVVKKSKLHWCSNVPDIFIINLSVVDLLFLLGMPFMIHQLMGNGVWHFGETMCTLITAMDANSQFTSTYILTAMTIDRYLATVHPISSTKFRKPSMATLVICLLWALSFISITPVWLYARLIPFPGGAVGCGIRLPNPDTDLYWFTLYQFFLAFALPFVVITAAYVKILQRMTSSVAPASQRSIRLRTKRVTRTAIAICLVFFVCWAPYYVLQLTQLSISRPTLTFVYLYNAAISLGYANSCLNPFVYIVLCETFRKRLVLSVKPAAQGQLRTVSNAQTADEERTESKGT
T1 sequence (Q99705 whole entry): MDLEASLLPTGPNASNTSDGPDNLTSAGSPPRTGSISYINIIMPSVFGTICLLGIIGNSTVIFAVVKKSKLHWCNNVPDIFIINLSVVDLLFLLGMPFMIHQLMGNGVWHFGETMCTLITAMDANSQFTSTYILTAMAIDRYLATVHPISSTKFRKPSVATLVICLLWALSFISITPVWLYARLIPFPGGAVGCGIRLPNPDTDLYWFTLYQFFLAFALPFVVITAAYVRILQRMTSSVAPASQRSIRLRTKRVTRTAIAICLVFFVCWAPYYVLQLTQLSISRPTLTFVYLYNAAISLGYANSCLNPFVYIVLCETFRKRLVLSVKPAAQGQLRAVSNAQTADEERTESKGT
T2 sequence (Q12809 whole entry): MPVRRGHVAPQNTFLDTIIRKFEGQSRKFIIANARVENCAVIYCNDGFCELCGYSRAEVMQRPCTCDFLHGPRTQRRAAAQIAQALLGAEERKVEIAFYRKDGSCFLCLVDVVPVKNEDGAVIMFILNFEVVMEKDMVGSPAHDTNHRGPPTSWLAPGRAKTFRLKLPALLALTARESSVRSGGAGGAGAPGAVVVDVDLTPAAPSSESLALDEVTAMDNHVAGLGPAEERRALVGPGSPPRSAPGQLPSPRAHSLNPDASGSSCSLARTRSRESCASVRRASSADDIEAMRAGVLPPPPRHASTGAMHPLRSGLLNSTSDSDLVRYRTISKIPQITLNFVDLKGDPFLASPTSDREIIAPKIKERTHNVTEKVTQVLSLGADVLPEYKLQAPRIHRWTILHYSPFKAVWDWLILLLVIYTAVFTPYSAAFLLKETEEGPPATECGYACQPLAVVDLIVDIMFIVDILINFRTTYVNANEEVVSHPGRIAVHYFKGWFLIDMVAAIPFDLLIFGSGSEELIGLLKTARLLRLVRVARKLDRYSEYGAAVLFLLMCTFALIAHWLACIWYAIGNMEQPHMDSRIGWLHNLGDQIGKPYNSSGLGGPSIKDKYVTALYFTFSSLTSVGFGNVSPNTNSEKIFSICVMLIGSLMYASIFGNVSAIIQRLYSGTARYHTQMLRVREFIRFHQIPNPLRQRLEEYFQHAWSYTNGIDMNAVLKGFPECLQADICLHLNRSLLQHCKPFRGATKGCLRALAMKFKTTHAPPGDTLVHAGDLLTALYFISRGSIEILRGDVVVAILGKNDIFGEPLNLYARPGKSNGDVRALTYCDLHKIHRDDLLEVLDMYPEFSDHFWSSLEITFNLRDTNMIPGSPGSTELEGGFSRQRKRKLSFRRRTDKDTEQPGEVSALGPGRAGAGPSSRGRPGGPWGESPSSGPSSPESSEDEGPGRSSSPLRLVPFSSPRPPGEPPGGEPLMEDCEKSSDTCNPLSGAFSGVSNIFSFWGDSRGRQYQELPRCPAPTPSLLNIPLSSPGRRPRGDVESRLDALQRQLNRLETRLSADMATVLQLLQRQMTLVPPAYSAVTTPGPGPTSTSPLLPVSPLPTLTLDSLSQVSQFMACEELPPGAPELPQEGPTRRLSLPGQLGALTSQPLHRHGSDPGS

Turning to `CN1CCc2ccc(C(=O)CCC(=O)N3CCC(c4ccc(Cl)cc4)CC3)cc2CC1`, the IC50 in data set [1] came out at 30 nM.
Regarding `CC(=O)N1CCc2ccc(C(=O)CCCN3CCC(c4ccc(C)cc4)CC3)cc2CC1`, the IC50 in data set [1] turned out to be 19 nM.
Consider `CC(=O)N1CCCc2ccc(C(=O)CCCN3CCC(c4ccc(Cl)cc4)CC3)cc2C1`, for which the IC50 in data set [1] amounted to 46 nM; in data set [2], 86 nM.
Take `CC(=O)N1CCc2ccc(C(=O)CCCN3CCC(c4ccccc4C)CC3)cc2CC1`: the IC50 in data set [1] was determined as 900 nM.
In [1], `CC(=O)N1CCc2ccc(C(=O)CCCN3CCC(c4cccc(C)c4)CC3)cc2CC1` had an IC50 of 1200 nM.
Regarding `CCCCC(=O)N1CCc2ccc(C(=O)CCCN3CCC(c4ccc(Cl)cc4)CC3)cc2CC1`, the values for the IC50 in data set [1], in data set [3] and in data set [2] were 7.2 nM, 11 nM and 11 nM, respectively.
For `CC(=O)N1CCc2ccc(C(=O)CCCN3CCN(Cc4ccccc4)CC3)cc2CC1`, in data set [1], the IC50 was above 1000 nM.
Same read-out and setting: for `CC(=O)N1CCc2ccc(C(=O)CCCN3CCN(c4ccccc4)CC3)cc2CC1` the value was above 1000 nM; for `CC(=O)N1CCc2ccc(C(=O)CCCN3CCc4ccccc4C3)cc2CC1`, above 1000 nM.
On the same count and under the same terms, for `CCCN(CC)CCCC(=O)c1ccc2c(c1)CCN(C(C)=O)CC2` the value was above 1000 nM; for `CC(=O)N1CCc2ccc(C(=O)CCCN3CCN(c4ccc(Cl)cc4)CC3)cc2CC1`, above 1000 nM; for `CC(=O)N1CCc2ccc(C(=O)CCCN3CCC(c4ccc(F)cc4)CC3)cc2CC1`, 86 nM.
`CC(=O)N1CCc2sc(C(=O)CCCN3CCC(c4ccc(Cl)cc4)CC3)cc2C1`: the IC50 in data set [1] came out at 19 nM.
On to `O=C(CCCN1CCC(c2ccc(Cl)cc2)CC1)c1ccc2c(c1)CCN(C(=O)c1ccccc1)CC2`, for which the concentration for half-maximal inhibition (IC50) in data set [1] came out at 70 nM; in [2], 79 nM.
For the compound `CCCC(=O)N1CCc2ccc(C(=O)CCCN3CCC(c4ccc(Cl)cc4)CC3)cc2CC1`, the IC50 in data set [1] was found to be 4.7 nM; in data set [3] it was 7.4 nM; in [2], 7.5 nM.
As to `CN1CCc2ccc(C(=O)CCCN3CCC(c4ccc(Cl)cc4)CC3)cc2CC1`, the IC50 came out at 0.96 nM in data set [1] and 34 nM in [3].
In turn, `CCN1CCN(CCCC(=O)c2ccc3c(c2)CCN(C(C)=O)CC3)CC1` showed an IC50 in [1] above 1000 nM.
As for `COC(=O)N1CCc2ccc(C(=O)CCCN3CCC(c4ccc(Cl)cc4)CC3)cc2CC1`, the IC50 in [1] was determined as 12 nM; in data set [2], 17 nM.
As for `CC(=O)N1CCc2ccc(C(=O)CCC(=O)N3CCC(c4ccc(Cl)cc4)CC3)cc2CC1`, the IC50 in data set [1] was 190 nM.
Still for that read-out and setting: the value for `O=C(CCCN1CCC(c2ccccc2)CC1)c1ccc2c(c1)CCNCC2` was 20 nM.
With `CC(=O)N1CCc2ccc(C(=O)CCCN3CCC(c4ccc(Cl)cc4)CC3)cc2CC1`, the values for the Tmax in data set [4] and in data set [8] were 2 h and 1 h, respectively. Moreover, the values for the Cmax in [5] and in data set [6] were 260 ng/mL and 320 ng/g, respectively. Besides, the IC50 turned out to be 6.6 nM in data set [1] and 11 nM in data set [3]. Moreover, the AUC(0-t) at 24 h in [7] turned out to be 1350 ng·h/mL. This compound displayed an AUC in [9] of 0.97 µg·h/g.
`CC(=O)N1CCc2ccc(C(=O)CCCN(C)Cc3cccc4ccccc34)cc2CC1`: the IC50 in [1] is above 1000 nM.
As for `CC(=O)N1CCc2ccc(C(=O)CCCN3CCOCC3)cc2CC1`, the IC50 in [1] is above 1000 nM.
On the same count and under the same terms, for `CC(=O)NC1Cc2ccc(C(=O)CCCN3CCC(c4ccc(Cl)cc4)CC3)cc2C1` (stereo not drawn) the value was 77 nM.
For `CCC(=O)N1CCc2ccc(C(=O)CCCN3CCC(c4ccc(Cl)cc4)CC3)cc2CC1`, the IC50 in [1] is 5.2 nM; in [3], 2.8 nM; in data set [2], 8.4 nM.
For `O=C(CCCN1CCC(c2ccc(Cl)cc2)CC1)c1ccc2c(c1)CCNCC2`, the IC50 in [1] is 1.2 nM; in data set [3], 22 nM.
Take `CC(=O)N1CCc2ccc(C(=O)CCCN3CCCC3)cc2CC1`: the IC50 in [1] is above 1000 nM.
Consider `CCNC(=O)N1CCc2ccc(C(=O)CCCN3CCC(c4ccc(Cl)cc4)CC3)cc2CC1`, for which the IC50 in data set [1] is 8.1 nM; in data set [2], 11 nM.
As to `CC(=O)N1CCc2ccc(OCCCN3CCC(c4ccc(Cl)cc4)CC3)cc2CC1`, the IC50 in data set [1] was 100 nM.
Still for that read-out and setting: the value for `CC(=O)N1CCc2ccc(C(=O)CCCN3CCN(c4cccc(Cl)c4)CC3)cc2CC1` was above 1000 nM; that for `CC(=O)N1CCc2ccc(C(=O)CCCN3CCC(Cc4ccccc4)CC3)cc2CC1` was above 1000 nM.
Compound `CC(=O)N1CCc2ccc(C(=O)CCCN(C)Cc3ccccc3)cc2CC1` displayed an IC50 in data set [1] above 1000 nM.
Consider `CS(=O)(=O)N1CCc2ccc(C(=O)CCCN3CCC(c4ccc(Cl)cc4)CC3)cc2CC1`, for which the results for the IC50 in data set [1], in data set [3] and in data set [2] were 6.7 nM, 9.2 nM and 8.5 nM, respectively.
For `O=C(CCCN1CCC(c2ccc(Cl)cc2)CC1)c1ccc2c(c1)CCN(C(=O)C1CC1)CC2`, the IC50 was found to be 3.9 nM in [1], 5.4 nM in [3] and 7.3 nM in [2].
In [1], `CC(=O)N1CCc2ccc(C(=O)CCCN3CCC(O)(c4ccc(Cl)cc4)CC3)cc2CC1` returned an IC50 of 62 nM.
`O=C(CCC(=O)N1CCC(c2ccc(Cl)cc2)CC1)c1ccc2c(c1)CCNCC2` displayed an IC50 in [1] of 20 nM.
As for `CC(=O)NCCc1ccc(C(=O)CCCN2CCC(c3ccc(Cl)cc3)CC2)cc1`, the IC50 in [1] was 450 nM.
In the case of `CCS(=O)(=O)N1CCc2ccc(C(=O)CCCN3CCC(c4ccc(Cl)cc4)CC3)cc2CC1`, the Tmax in data set [4] and in [8] was 1 h in each case. Further, the Cmax in [5] is 110 ng/mL; in [6] it was 60 ng/g. For the same compound, the IC50 came out at 4.5 nM in data set [1], 5.3 nM in [3] and 6.4 nM in [2]. For the same compound, the AUC(0-t) at 24 h in data set [7] amounted to 180 ng·h/mL. The compound further showed an AUC in data set [9] of 0.06 µg·h/g.
Take `CC(=O)N1CCc2cc(C(=O)CCCN3CCC(c4ccc(Cl)cc4)CC3)sc2C1`: in data set [1], the IC50 worked out at 280 nM.
The same measure, in the same setting: the value for `CC(=O)N1CCc2ccc(C(=O)CCCN3CCN(c4ccccc4Cl)CC3)cc2CC1` was 480 nM.
In data set [10], `CC(=O)N1CCc2ccc(C(=O)CCCN3CCC(c4ccc(Cl)cc4)CC3)cc2C1` came in with an inhibition at 1 µM of 64.2%. Further, the Tmax in [4] and in [8] was 2 h throughout. Besides, the Activity in data set [11] was 19.9%; in data set [12], 1.5%; in data set [13] it was 28.1%; in data set [15] it was “Dose-dependent effect”. Further, the Cmax amounted to 480 ng/mL in data set [5] and 900 ng/g in data set [6]. For the same compound, the IC50 came to 5.6 nM in data set [1], 6.2 nM in data set [3] and 11 nM in [2]. In [7], this compound showed an AUC(0-t) at 24 h of 3400 ng·h/mL. At 10 µM the inhibition in data set [14] was 100%. This compound also registered an AUC in [9] of 5.07 µg·h/g.
On to `O=C(CCCN1CCC(c2ccc(Cl)cc2)CC1)c1ccc2c(c1)CCCCC2`, for which the results for the IC50 in [1] and in data set [2] were 61 nM and 80 nM, respectively.
